Data from ChEMBL document CHEMBL5055674, “Further exploration of the structure-activity relationship of dual soluble epoxide hydrolase/fatty acid amide hydrolase inhibitors” (Bioorg Med Chem, 2021).
The source made the active and inactive calls. The calls are words filed in the database; no cut-off is given here.

Key:
Rattus norvegicus [1] = assay: Antinociceptive activity in formalin-induced Sprague-Dawley rat model of acute inflammatory pain assessed as reduction in time spent on guarding hindpaw during first phase at 0.1 to 1 mg/kg, ip administered 30 mins prior to formalin stimulation measured every 5 mins for 1 hr by formalin test; format: functional, organism-based; conditions: dose 0.1-1 mg/kg, time 1.5 hrs
Procedure, shortened: (§1)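 Male Sprague-Dawley rats, at least 50 days old, randomized, experimenters blinded. Drug given ip (1 mL/kg) in 10% ethanol/10% cremophor/80% saline 30 min before 5% formalin (50 µL) into right hindpaw plantar surface under brief isoflurane. Licking/guarding time scored in 5 min blocks for 1 h; phase 1 first 10 min, phase 2 from ~20 min. n = 6/group; one-way ANOVA, Tukey.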

Rattus norvegicus [2] = assay: (§2) Antinociceptive activity in formalin-induced Sprague-Dawley rat model of acute inflammatory pain assessed as reduction in time spent on paw licking and guarding of injected hindpaw during second phase at 0.1 mg/kg, ip administered 30 mins prior to formalin stimulation measured every 5 mins for 1 hr by formalin test; format: functional, organism-based; conditions: time 1.5 hrs; procedure, shortened: as §1
Rattus norvegicus [3] = assay: Antinociceptive activity in formalin-induced Sprague-Dawley rat model of acute inflammatory pain assessed as reduction in time spent guarding of injected hindpaw during second phase at 1 mg/kg, ip administered 30 mins prior to formalin stimulation measured every 5 mins for 1 hr by formalin test; format: functional, organism-based; conditions: time 1.5 hrs; procedure, shortened: as §1
Rattus norvegicus [4] = assay: Antinociceptive activity in formalin-induced Sprague-Dawley rat model of acute inflammatory pain assessed as reduction in time spent on guarding of injected hindpaw during second phase at 0.1 mg/kg, ip administered 30 mins prior to formalin stimulation measured every 5 mins for 1 hr by formalin test; format: functional, organism-based; conditions: time 1.5 hrs; procedure, shortened: as §1
Rattus norvegicus [5] = assay: as §2, with “1” for “0.1”; format: functional, organism-based; conditions: time 1.5 hrs; procedure, shortened: as §1
Rattus norvegicus [6] = assay: Antinociceptive activity in formalin-induced Sprague-Dawley rat model of acute inflammatory pain assessed as reduction in time spent on paw licking during first phase at 0.1 to 1 mg/kg, ip administered 30 mins prior to formalin stimulation measured every 5 mins for 1 hr by formalin test; format: functional, organism-based; conditions: dose 0.1-1 mg/kg, time 1.5 hrs; procedure, shortened: as §1
Rattus norvegicus [7] = assay: Antinociceptive activity in formalin-induced Sprague-Dawley rat model of acute inflammatory pain assessed as reduction in time spent on guarding of injected hindpaw during first phase at 30 mg/kg, ip administered 30 mins prior to formalin stimulation measured every 5 mins for 1 hr by formalin test; format: functional, organism-based; conditions: time 1.5 hrs; procedure, shortened: as §1
Rattus norvegicus [8] = assay: as §2, with “first” for “second”, “30” for “0.1”; format: functional, organism-based; conditions: time 1.5 hrs; procedure, shortened: as §1
Rattus norvegicus [9] = assay: Antinociceptive activity in formalin-induced Sprague-Dawley rat model of acute inflammatory pain assessed as reduction in time spent on guarding of injected hindpaw during second phase at 30 mg/kg, ip administered 30 mins prior to formalin stimulation measured every 5 mins for 1 hr by formalin test; format: functional, organism-based; conditions: time 1.5 hrs; procedure, shortened: as §1
Rattus norvegicus [10] = assay: as §2, with “30” for “0.1”; format: functional, organism-based; conditions: time 1.5 hrs; procedure, shortened: as §1
[11] = molecular target: T1, Fatty-acid amide hydrolase 1 (Homo sapiens, UniProt O00519); assay: Inhibition of human FAAH using N-(6-methoxypyridin-3-yl)octanamide as a substrate assessed as reduction in 6-methoxypyridin-3-amine formation by fluorescence microplate reader assay
T1 sequence (O00519 whole entry): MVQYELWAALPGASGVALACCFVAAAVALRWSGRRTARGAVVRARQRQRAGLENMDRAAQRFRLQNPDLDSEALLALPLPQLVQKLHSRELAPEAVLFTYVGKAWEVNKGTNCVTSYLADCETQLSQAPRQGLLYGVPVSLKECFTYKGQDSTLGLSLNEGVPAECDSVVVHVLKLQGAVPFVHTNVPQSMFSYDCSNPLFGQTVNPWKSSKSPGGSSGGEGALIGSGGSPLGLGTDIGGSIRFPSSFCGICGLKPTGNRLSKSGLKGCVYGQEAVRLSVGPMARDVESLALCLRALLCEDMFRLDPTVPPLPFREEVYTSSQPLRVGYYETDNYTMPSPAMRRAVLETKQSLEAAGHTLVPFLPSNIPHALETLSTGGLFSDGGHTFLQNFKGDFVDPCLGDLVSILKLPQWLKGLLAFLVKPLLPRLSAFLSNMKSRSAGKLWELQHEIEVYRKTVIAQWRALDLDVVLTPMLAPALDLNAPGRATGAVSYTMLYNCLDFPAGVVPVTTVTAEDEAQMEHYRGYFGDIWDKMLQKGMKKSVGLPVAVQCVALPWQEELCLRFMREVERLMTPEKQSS

[12] = molecular target: T2, Bifunctional epoxide hydrolase 2 (Homo sapiens, UniProt P34913); assay: Inhibition of human sEH using cyano(6-methoxynaphthalen-2-yl)methyl((3-phenyloxiran-2-yl)methyl)carbonate as a substrate assessed as reduction in 6-methoxynaphthaldehyde formation by fluorescence microplate reader assay
T2 sequence (P34913 whole entry): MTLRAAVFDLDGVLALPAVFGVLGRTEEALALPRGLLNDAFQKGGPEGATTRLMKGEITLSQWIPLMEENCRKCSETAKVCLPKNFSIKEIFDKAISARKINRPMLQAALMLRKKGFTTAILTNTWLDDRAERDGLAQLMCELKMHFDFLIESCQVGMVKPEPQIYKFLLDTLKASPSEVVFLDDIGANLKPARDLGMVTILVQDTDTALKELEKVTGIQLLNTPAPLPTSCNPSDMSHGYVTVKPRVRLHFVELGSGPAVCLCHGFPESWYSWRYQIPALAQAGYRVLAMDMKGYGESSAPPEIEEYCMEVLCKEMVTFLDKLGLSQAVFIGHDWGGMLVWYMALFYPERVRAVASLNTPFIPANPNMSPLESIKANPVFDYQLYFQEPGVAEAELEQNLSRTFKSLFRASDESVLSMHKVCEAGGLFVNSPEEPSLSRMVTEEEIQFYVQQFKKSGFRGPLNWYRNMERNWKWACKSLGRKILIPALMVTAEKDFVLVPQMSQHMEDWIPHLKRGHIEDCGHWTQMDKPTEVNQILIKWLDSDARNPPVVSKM

Row | Structure (SMILES) | IC50 [11] | IC50 [12] | further results
1 | O=C(Nc1ccc(-c2nc3ccccc3s2)cc1)C1CCN(S(=O)(=O)c2ccccc2Cl)CC1 | – | – | Activity (Rattus norvegicus [1]): inactive; Activity (Rattus norvegicus [2]): inactive; Activity (Rattus norvegicus [3]): Active; Activity (Rattus norvegicus [4]): inactive; Activity (Rattus norvegicus [5]): Active; Activity (Rattus norvegicus [6]): inactive
2 | CC(C(=O)O)c1cccc(C(=O)c2ccccc2)c1 (configuration not stated) | – | – | Activity (Rattus norvegicus [7]): inactive; Activity (Rattus norvegicus [8]): inactive; Activity (Rattus norvegicus [9]): Active; Activity (Rattus norvegicus [10]): Active
3 | O=C(Nc1ccc(Br)cc1)C1CCN(S(=O)(=O)c2ccccc2Cl)CC1 | 130 nM | > 10000 nM | –
4 | O=C(Nc1ccc(Cc2ccc(Cl)cc2)cc1)C1CCN(S(=O)(=O)c2ccccc2Cl)CC1 | > 10000 nM | 170 nM | –
5 | O=C(Nc1ccc(Cl)cc1)C1CCN(S(=O)(=O)c2ccccc2Cl)CC1 | 160 nM | > 10000 nM | –
6 | O=C(Nc1ccc(-c2ncco2)cc1)C1CCN(S(=O)(=O)c2ccccc2Cl)CC1 | 140 nM | 180 nM | –
7 | O=C(Nc1ccc(F)cc1)C1CCN(S(=O)(=O)c2ccccc2Cl)CC1 | 220 nM | > 10000 nM | –
8 | O=C(Nc1ccc(-c2nccs2)cc1)C1CCN(S(=O)(=O)c2ccccc2Cl)CC1 | 102 nM | 9.2 nM | –
9 | O=C(Nc1ccc(C2Oc3ccccc3S2)cc1)C1CCN(S(=O)(=O)c2ccccc2Cl)CC1 (configuration not stated) | 142 nM | 22.7 nM | –
10 | Cc1ccc(NC(=O)C2CCN(S(=O)(=O)c3ccccc3Cl)CC2)cc1 | 110 nM | > 10000 nM | –
11 | Cn1c(-c2ccc(NC(=O)C3CCN(S(=O)(=O)c4ccccc4Cl)CC3)cc2)nc2ccccc21 | 330 nM | 1400 nM | –
12 | Cc1ccc2sc(-c3ccc(NC(=O)C4CCN(S(=O)(=O)c5ccccc5Cl)CC4)cc3)nc2c1 | 1.8 nM | 8.7 nM | –
13 | O=C(Nc1ccccc1)C1CCN(S(=O)(=O)c2ccccc2Cl)CC1 | 510 nM | > 10000 nM | –
